Laboratory results taken from ChEMBL document CHEMBL1933017, “Synthesis and biological evaluation of some thiazolidinones as antimicrobial agents” (2012).
≈ marks a conversion by molar mass, not a printed value.

Experiments:
[1] = test system: Bacillus cereus; test: Antibacterial activity against Bacillus cereus at 100 ug/disc after 24 hrs by disc diffusion method; assay type: functional; details: read-out: DIZ
In short: (§1)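 Paper disc diffusion on autoclaved Mueller-Hinton agar poured 5 mm deep. Agar was swab-inoculated with 10⁵ CFU/mL suspension (0.5 McFarland). Discs 6.25 mm across were soaked in compound solution in DMSO (3.12–100 µg/mL) and plates incubated 24 h at (37 ± 1) °C. Read-out was inhibition zone (mm). DMSO control disc; ciprofloxacin or ketoconazole reference, 100 µg/disc. Mean of three independent experiments.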

[2] = test system: Staphylococcus aureus; test: Antibacterial activity against Staphylococcus aureus after 24 hrs by agar streak dilution method; assay type: functional
In short: (§2)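 MIC by agar streak dilution. Graded amounts of DMSO stock (100 μg/mL) were mixed into molten sterile nutrient agar and poured 4–5 mm deep. Serial concentrations spanned 3.12–100 µg/mL. Plates were inoculated with about 10⁵ CFU/mL of bacterial suspension and incubated at (37 ± 1) °C for 24 h. Each value is the mean of three independent experiments.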

[3] = test system: Pseudomonas aeruginosa; test: Antibacterial activity against Pseudomonas aeruginosa […] after 24 hrs by agar streak dilution method; assay type: functional
[4] = test system: Candida albicans; test: Antifungal activity against Candida albicans after 48 hrs by agar streak dilution method; assay type: functional
In short: (§3)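 Fungal MIC by agar streak dilution on Sabouraud dextrose agar, poured 4–5 mm deep. Compound from a DMSO stock (100 μg/mL) was incorporated at serial concentrations of 3.12–100 µg/mL. Plates were inoculated with about 10⁵ CFU/mL of suspension and incubated at (37 ± 1) °C for 48 h. Each value is the mean of three independent experiments.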

[5] = test system: Bacillus cereus; test: Antibacterial activity against Bacillus cereus after 24 hrs by agar streak dilution method; assay type: functional; in short: as §2
[6] = test system: Escherichia coli; test: Antibacterial activity against Escherichia coli at 100 ug/disc after 24 hrs by disc diffusion method; assay type: functional; details: read-out: DIZ; in short: as §1
[7] = test system: Salmonella typhi; test: Antibacterial activity against Salmonella Typhi after 24 hrs by agar streak dilution method; assay type: functional, Salmonella enterica subsp. enterica serovar Typhi; details: Salmonella enterica
In short: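 Agar streak dilution: DMSO stock (100 µg/mL) graded into molten sterile nutrient agar, poured 4–5 mm deep and solidified. Plates carry serial dilutions spanning 3.12–100 µg/mL. Applied ~10⁵ CFU/mL suspension, then incubated 24 h at (37 ± 1) °C. MIC read as the lowest inhibitory concentration; each value is the mean of three independent experiments.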

[8] = test system: Klebsiella pneumoniae; test: Antibacterial activity against Klebsiella pneumoniae at 100 ug/disc after 24 hrs by disc diffusion method; assay type: functional; details: read-out: DIZ; in short: as §1
[9] = test system: Shigella flexneri; test: Antibacterial activity against Shigella flexneri after 24 hrs by agar streak dilution method; assay type: functional; in short: as §2
[10] = test system: Staphylococcus aureus; test: Antibacterial activity against Staphylococcus aureus at 100 ug/disc after 24 hrs by disc diffusion method; assay type: functional; details: read-out: DIZ; in short: as §1
[11] = test system: Aspergillus fumigatus; test: Antifungal activity against Aspergillus fumigatus after 48 hrs by agar streak dilution method; assay type: functional; in short: as §3
[12] = test system: Candida albicans; test: Antifungal activity against Candida albicans at 100 ug/disc after 24 hrs by disc diffusion method; assay type: functional; details: read-out: DIZ; in short: as §1
[13] = test system: Aspergillus niger; test: Antifungal activity against Aspergillus niger at 100 ug/disc after 24 hrs by disc diffusion method; assay type: functional; details: read-out: DIZ; in short: as §1
[14] = test system: Pseudomonas aeruginosa; test: Antibacterial activity against Pseudomonas aeruginosa at 100 ug/disc after 24 hrs by disc diffusion method; assay type: functional; details: read-out: DIZ; in short: as §1
[15] = test system: Aspergillus clavatus; test: Antifungal activity against Aspergillus clavatus after 48 hrs by agar streak dilution method; assay type: functional; in short: as §3
[16] = test system: Klebsiella pneumoniae; test: Antibacterial activity against Klebsiella pneumoniae […] after 24 hrs by agar streak dilution method; assay type: functional
[17] = test system: Aspergillus clavatus; test: Antifungal activity against Aspergillus clavatus at 100 ug/disc after 24 hrs by disc diffusion method; assay type: functional; details: read-out: DIZ; in short: as §1
[18] = test system: Shigella flexneri; test: Antibacterial activity against Shigella flexneri at 100 ug/disc after 24 hrs by disc diffusion method; assay type: functional; details: read-out: DIZ; in short: as §1
[19] = test system: Escherichia coli; test: Antibacterial activity against Escherichia coli after 24 hrs by agar streak dilution method; assay type: functional; in short: as §2
[20] = test system: Aspergillus niger; test: Antifungal activity against Aspergillus niger after 48 hrs by agar streak dilution method; assay type: functional; in short: as §3
[21] = test system: Salmonella typhi; test: Antibacterial activity against Salmonella Typhi at 100 ug/disc after 24 hrs by disc diffusion method; assay type: functional, Salmonella enterica subsp. enterica serovar Typhi; details: Salmonella enterica, read-out: DIZ
In short: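 Paper disc diffusion on Mueller-Hinton agar poured 5 mm deep; 10⁵ CFU/mL suspension (0.5 McFarland) swabbed over surface. 6.25 mm filter paper discs soaked in compound in DMSO, incubated 24 h at (37 ± 1) °C; inhibition zone diameter in mm. DMSO disc as blank; ciprofloxacin 100 µg/disc as reference. Mean of three independent experiments.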

[22] = test system: Proteus vulgaris; test: Antibacterial activity against Proteus vulgaris after 24 hrs by agar streak dilution method; assay type: functional; in short: as §2
[23] = test system: Aspergillus fumigatus; test: Antifungal activity against Aspergillus fumigatus at 100 ug/disc after 24 hrs by disc diffusion method; assay type: functional; details: read-out: DIZ; in short: as §1
[24] = test system: Proteus vulgaris; test: Antibacterial activity against Proteus vulgaris at 100 ug/disc after 24 hrs by disc diffusion method; assay type: functional; details: read-out: DIZ; in short: as §1

SMILES	zone of inhibition at 100 µg/disc [1] [mm]	MIC [2] [µg/mL]	MIC [3] [µg/mL]	MIC [4] [µg/mL]	MIC [5] [µg/mL]	zone of inhibition at 100 µg/disc [6] [mm]	MIC [7] [µg/mL]	zone of inhibition at 100 µg/disc [8] [mm]	MIC [9] [µg/mL]	zone of inhibition at 100 µg/disc [10] [mm]	MIC [11] [µg/mL]	zone of inhibition at 100 µg/disc [12] [mm]	zone of inhibition at 100 µg/disc [13] [mm]	zone of inhibition at 100 µg/disc [14] [mm]	MIC [15] [µg/mL]	MIC [16] [µg/mL]	zone of inhibition at 100 µg/disc [17] [mm]	zone of inhibition at 100 µg/disc [18] [mm]	MIC [19] [µg/mL]	MIC [20] [µg/mL]	other results
CCN1CCN(CC2SC(c3cccc(O)c3O)N(c3ccc(Nc4nc(Oc5cc(=O)n(C)c6ccccc56)nc(N(C)C)n4)cc3)C2=O)CC1 (stereo unspecified)	12	100 (≈ 138 µM)	100 (≈ 138 µM)	100 (≈ 138 µM)	100 (≈ 138 µM)	< 10	100 (≈ 138 µM)	16	100 (≈ 138 µM)	< 10	100 (≈ 138 µM)	< 10	< 10	11	100 (≈ 138 µM)	100 (≈ 138 µM)	12	< 10	100 (≈ 138 µM)	100 (≈ 138 µM)	zone of inhibition at 100 µg/disc [21]: 14 mm; MIC [22]: 100 µg/mL (≈ 138 µM); zone of inhibition at 100 µg/disc [23]: 13 mm; zone of inhibition at 100 µg/disc [24]: 13 mm
CCN1CCN(CC2SC(c3cccc(F)c3)N(c3ccc(Nc4nc(Oc5cc(=O)n(C)c6ccccc56)nc(N(C)C)n4)cc3)C2=O)CC1 (stereo unspecified)	23	12.5 (≈ 17.6 µM)	50 (≈ 70.4 µM)	25 (≈ 35.2 µM)	6.25 (≈ 8.8 µM)	23	6.25 (≈ 8.8 µM)	22	12.5 (≈ 17.6 µM)	20	50 (≈ 70.4 µM)	25	25	20	50 (≈ 70.4 µM)	25 (≈ 35.2 µM)	24	25	6.25 (≈ 8.8 µM)	12.5 (≈ 17.6 µM)	zone of inhibition at 100 µg/disc [21]: 24 mm; MIC [22]: 50 µg/mL (≈ 70.4 µM); zone of inhibition at 100 µg/disc [23]: 24 mm; zone of inhibition at 100 µg/disc [24]: 19 mm
CCN1CCN(CC2SC(c3ccc(O)cc3O)N(c3ccc(Nc4nc(Oc5cc(=O)n(C)c6ccccc56)nc(N(C)C)n4)cc3)C2=O)CC1 (stereo unspecified)	17	100 (≈ 138 µM)	100 (≈ 138 µM)	100 (≈ 138 µM)	100 (≈ 138 µM)	15	100 (≈ 138 µM)	16	100 (≈ 138 µM)	15	100 (≈ 138 µM)	< 10	11	17	100 (≈ 138 µM)	100 (≈ 138 µM)	17	16	100 (≈ 138 µM)	100 (≈ 138 µM)	zone of inhibition at 100 µg/disc [21]: 14 mm; MIC [22]: 100 µg/mL (≈ 138 µM); zone of inhibition at 100 µg/disc [23]: 15 mm; zone of inhibition at 100 µg/disc [24]: 14 mm
CCN1CCN(CC2SC(c3ccc(C(=O)O)cc3)N(c3ccc(Nc4nc(Oc5cc(=O)n(C)c6ccccc56)nc(N(C)C)n4)cc3)C2=O)CC1 (stereo unspecified)	23	25 (≈ 34 µM)	25 (≈ 34 µM)	100 (≈ 136 µM)	12.5 (≈ 17 µM)	27	50 (≈ 67.9 µM)	26	6.25 (≈ 8.49 µM)	26	50 (≈ 67.9 µM)	25	27	22	50 (≈ 67.9 µM)	12.5 (≈ 17 µM)	23	27	6.25 (≈ 8.49 µM)	25 (≈ 34 µM)	zone of inhibition at 100 µg/disc [21]: 22 mm; MIC [22]: 12.5 µg/mL (≈ 17 µM); zone of inhibition at 100 µg/disc [23]: 20 mm; zone of inhibition at 100 µg/disc [24]: 25 mm
